The record followed here is ChEMBL document CHEMBL4477203 (J Med Chem, 2016).

SMILES strings stand for the structures. Numbered stars: 1 amine (or outer) side, 2 acyl side, 3 side chain; on linkers, the order of the positions; unused ones are H or OH. Bridge positions count the residues as written; N and C are the ends. Square brackets hold non-standard residues; d marks the D form. Peptide text beside a SMILES is read from it. I, II: the chains in the order shown. X2 = NCCCCNC(=O)/N=C(\N)NCCC[C@H](N[*:1])C(=O)[*:2]; Suberoyl = O=C(CCCCCCC(=O)[*:2])[*:1]

Assay [1] addresses T1, Neuropeptide Y receptor type 4 (Homo sapiens, UniProt P50391). The assay can be described thus: Agonist activity at human NPY Y4 receptor expressed in HEK293 cells co-expressing CRE-Luc gene assessed as inhibition of forskolin stimulated luciferase activity after 4.5 hrs by luminescence assay. In kind it is functional, cell-based. An outline of the steps: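 HEK293 cells stably co-transfected with a CRE-controlled firefly luciferase reporter and hY4R, tested in phenol-red-free DMEM, pH 7.4. The maximal inhibition by PP was set to 0% activity (α = 1.0). Data are means ± SEM of at least 3 experiments in triplicate.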

For assay [2], the target named is T1, Neuropeptide Y receptor type 4. Put plainly: Displacement of [3H]18 from human NPY Y4 receptor expressed in CHO cells co-expressing Gqi5-mtAEQ after 90 mins by liquid scintillation counting. The class given is cell-based. Background: In a radioligand displacement assay an active substance lowers the binding of a labelled ligand.
For assay [3] the target is unchanged. Put plainly: Agonist activity at human NPY Y4 receptor expressed in CHO cells co-expressing Gqi5-mtAEQ assessed as induction of calcium mobilization by aequorin luminescence assay. In kind it is functional, cell-based. An outline of the steps:
(§1)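 Luminescence was integrated as area under the curve and normalized to the response to 1 µM PP. Data are means ± SEM of at least 3 independent experiments, each run in triplicate.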

For assay [4] the target is unchanged. The assay can be described thus: Displacement of [3H](2R,7R)-10 from human NPY Y4 receptor expressed in CHO cells co-expressing Gqi5-mtAEQ after 90 mins in presence of sodium-free HEPES buffer by liquid scintillation counting. The class given is cell-based.
The target is the same in assay [5]. The assay can be described thus: Displacement of [3H](2R,7R)-10 from human NPY Y4 receptor expressed in CHO cells co-expressing Gqi5-mtAEQ after 90 mins in presence of L-15 medium by liquid scintillation counting. The class given is cell-based.
Assay [6] has the same target. The assay can be described thus: Intrinsic activity at human NPY Y4 receptor expressed in HEK293 cells co-expressing CRE-Luc gene assessed as inhibition of forskolin stimulated luciferase activity after 4.5 hrs by luminescence assay relative to pancreatic polypeptide. In kind it is functional, cell-based. An outline of the steps: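 HEK293 cells stably co-transfected with a CRE-controlled firefly luciferase reporter and hY4R, tested in phenol-red-free DMEM, pH 7.4. […] The maximal inhibition by PP was set to 0% activity (α = 1.0). Data are means ± SEM of at least 3 experiments in triplicate.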

Assay [7] shares this target. The assay can be described thus: Intrinsic activity at human NPY Y4 receptor expressed in CHO cells co-expressing Gqi5-mtAEQ assessed as induction of calcium mobilization by aequorin luminescence assay relative to pancreatic polypeptide. In kind it is functional, cell-based. In outline: as §1
In general terms: Calcium flux is commonly read through the fluorescence of an indicator in the cells.

Assay [8] deals with T2, Neuropeptide Y receptor type 1 (Homo sapiens) (UniProt P25929).
T2 sequence (whole entry): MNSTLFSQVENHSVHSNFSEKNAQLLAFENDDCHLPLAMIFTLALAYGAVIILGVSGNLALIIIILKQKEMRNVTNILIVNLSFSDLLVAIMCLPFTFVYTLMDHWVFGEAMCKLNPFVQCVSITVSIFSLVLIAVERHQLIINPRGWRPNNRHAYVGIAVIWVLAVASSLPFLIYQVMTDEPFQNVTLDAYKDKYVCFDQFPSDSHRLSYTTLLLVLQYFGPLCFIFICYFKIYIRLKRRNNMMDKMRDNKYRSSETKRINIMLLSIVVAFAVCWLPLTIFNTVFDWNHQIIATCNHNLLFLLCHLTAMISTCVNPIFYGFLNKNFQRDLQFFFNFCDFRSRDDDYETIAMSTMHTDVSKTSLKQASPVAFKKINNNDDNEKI
The assay can be described thus: Antagonist activity at human NPY Y1 receptor expressed in human HEL cells assessed as inhibition of the pNPY-stimulated intracellular [Ca2+] mobilization by Fura-2 based luminescence spectrometry. In kind it is functional, cell-based. An outline of the steps: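 Functional Y1R assay on HEL cells, which express Y1R endogenously. Intracellular Ca2+ was read with Fura-2 on a luminescence spectrometer. Antagonism is expressed as Kb.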

Assay [9] concerns the target T1, Neuropeptide Y receptor type 4. Put plainly: Binding affinity to human NPY Y4 receptor expressed in CHO cells co-expressing Gqi5-mtAEQ after 90 mins in presence of sodium-free HEPES buffer by liquid scintillation counting. In kind it is cell-based.
The target is the same in assay [10]. The assay can be described thus: Binding affinity to human NPY Y4 receptor expressed in CHO cells co-expressing Gqi5-mtAEQ after 90 mins in presence of L-15 medium by liquid scintillation counting. The class given is cell-based.
In assay [11] the target is T3, Neuropeptide Y receptor type 2 (Homo sapiens, UniProt P49146).
T3 sequence (P49146 whole entry): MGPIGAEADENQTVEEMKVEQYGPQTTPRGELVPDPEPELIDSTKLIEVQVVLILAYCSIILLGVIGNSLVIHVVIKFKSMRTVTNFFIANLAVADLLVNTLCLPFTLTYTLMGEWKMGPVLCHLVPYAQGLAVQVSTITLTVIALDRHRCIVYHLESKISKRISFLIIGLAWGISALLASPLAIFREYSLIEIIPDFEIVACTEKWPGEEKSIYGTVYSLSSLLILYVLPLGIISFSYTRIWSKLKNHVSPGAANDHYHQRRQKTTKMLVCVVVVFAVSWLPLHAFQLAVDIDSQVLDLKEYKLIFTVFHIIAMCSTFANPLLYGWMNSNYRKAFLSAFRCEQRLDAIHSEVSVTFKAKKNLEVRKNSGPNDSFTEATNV
The assay can be described thus: Displacement of [3H]propionyl-pNPY from human NPY Y2 receptor expressed in CHO cells co-expressing Gqi5-mtAEQ after 90 mins by liquid scintillation counting. In kind it is cell-based. In outline: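 Adherent CHO-hY2R-Gqi5-mtAEQ cells in buffer I with 1% BSA and 0.1 mg/mL bacitracin at 22 °C. […] Incubation was 90 min, followed by two ice-cold washes, lysis and scintillation counting.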

Assay [12] concerns the target T4, Neuropeptide Y receptor type 1 (Homo sapiens, UniProt P25929).
T4 sequence (P25929 whole entry): T2 sequence (whole entry)
The assay can be described thus: Displacement of [3H]UR-MK136 from human NPY Y1 receptor expressed in human MCF7 cells by liquid scintillation counting. In kind it is cell-based.

Assay [13] deals with T5, Neuropeptide Y receptor type 5 (Homo sapiens, UniProt Q15761).
T5 sequence (Q15761 whole entry): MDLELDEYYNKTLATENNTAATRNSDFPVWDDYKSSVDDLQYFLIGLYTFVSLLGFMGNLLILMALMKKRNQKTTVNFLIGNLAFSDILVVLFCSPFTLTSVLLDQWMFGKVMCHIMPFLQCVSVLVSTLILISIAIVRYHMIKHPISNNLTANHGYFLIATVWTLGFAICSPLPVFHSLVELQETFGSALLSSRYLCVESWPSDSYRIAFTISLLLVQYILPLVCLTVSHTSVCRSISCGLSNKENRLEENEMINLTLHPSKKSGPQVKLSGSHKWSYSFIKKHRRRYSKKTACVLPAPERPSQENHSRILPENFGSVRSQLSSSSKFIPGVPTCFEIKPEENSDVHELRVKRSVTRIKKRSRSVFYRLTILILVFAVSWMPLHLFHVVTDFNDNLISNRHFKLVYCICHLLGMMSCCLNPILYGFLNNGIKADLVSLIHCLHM
Put plainly: Displacement of [3H]propionyl-pNPY from human NPY Y5 receptor expressed in human HEC1b cells after 120 mins by liquid scintillation counting. In kind it is cell-based. An outline of the steps:
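Adherent HEC-1B-hY5 cells in buffer II with 1% BSA and 0.1 mg/mL bacitracin at 22 °C. […] Incubation was 120 min, followed by ice-cold washes, lysis and scintillation counting.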

T1 sequence (P50391 whole entry): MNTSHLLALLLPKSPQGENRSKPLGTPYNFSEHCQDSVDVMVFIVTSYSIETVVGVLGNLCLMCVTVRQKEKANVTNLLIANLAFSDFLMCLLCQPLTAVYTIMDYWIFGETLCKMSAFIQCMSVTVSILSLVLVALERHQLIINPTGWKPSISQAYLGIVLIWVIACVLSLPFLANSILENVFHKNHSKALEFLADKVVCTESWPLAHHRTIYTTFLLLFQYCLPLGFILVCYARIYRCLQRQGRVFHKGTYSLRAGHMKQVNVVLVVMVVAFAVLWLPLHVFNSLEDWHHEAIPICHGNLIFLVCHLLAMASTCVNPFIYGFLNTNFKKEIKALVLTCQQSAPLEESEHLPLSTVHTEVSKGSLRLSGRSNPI

The term EC50 denotes the concentration at which the effect is half-maximal. As a reminder, the Ki is the equilibrium dissociation constant of an inhibitor or competing ligand from its target. As to `CC[C@H](C)[C@H](N)C(=O)N[C@H]1CCC(=O)NC[C@@H](C(=O)N[C@@H](Cc2ccc(O)cc2)C(=O)N[C@@H](CCCN=C(N)N)C(=O)N[C@@H](CC(C)C)C(=O)N[C@@H](CCCN=C(N)N)C(=O)N[C@@H](Cc2ccc(O)cc2)C(N)=O)NC(=O)[C@@H]2CCCN2C(=O)[C@@H](NC(=O)[C@@H](N)[C@@H](C)CC)CCC(=O)NC[C@@H](C(=O)N[C@@H](Cc2ccc(O)cc2)C(=O)N[C@@H](CCCN=C(N)N)C(=O)N[C@@H](CC(C)C)C(=O)N[C@@H](CCCN=C(N)N)C(=O)N[C@@H](Cc2ccc(O)cc2)C(N)=O)NC(=O)[C@@H]2CCCN2C1=O`, the EC50 came to 5.5 nM in [1] (hek293) and 8.5 nM in assay [3] (cho). Besides, the Ki in [2] (cho) is 1.3 nM; in assay [4] (cho), 1.6 nM.
For orientation: Kb means the affinity of an antagonist, worked out from how it opposes an agonist. Take `CC(C)C[C@H](NC(=O)[C@H](CCCNC(=N)N)NC(=O)[C@H](Cc1ccc(O)cc1)NC(=O)[C@H](N)CCCC[C@@H](N)C(=O)N[C@@H](Cc1ccc(O)cc1)C(=O)N[C@@H](CCCNC(=N)N)C(=O)N[C@@H](CC(C)C)C(=O)N[C@@H](CCCNC(=N)N)C(=O)N[C@@H](Cc1ccc(O)cc1)C(N)=O)C(=O)N[C@@H](CCCNC(=N)N)C(=O)N[C@@H](Cc1ccc(O)cc1)C(N)=O`: the results for the Ki in assay [5] and in assay [2] were 2 nM and 0.18 nM, respectively. The Intrinsic activity amounted to 1.03 in assay [6] and 0.75 in assay [7]. Moreover, the EC50 in assay [1] is 1.6 nM. Moreover, the Kb in [8] is 9.5 nM.
As a reminder, the Kd is the equilibrium constant for the complex coming apart. Take `[3H]CC([3H])C(=O)N[C@@H](CCCC[C@H](N)C(=O)N[C@@H](Cc1ccc(O)cc1)C(=O)N[C@@H](CCCNC(=N)N)C(=O)N[C@@H](CC(C)C)C(=O)N[C@@H](CCCNC(=N)N)C(=O)N[C@@H](Cc1ccc(O)cc1)C(N)=O)C(=O)N[C@@H](Cc1ccc(O)cc1)C(=O)N[C@@H](CCCNC(=N)N)C(=O)N[C@@H](CC(C)C)C(=O)N[C@@H](CCCNC(=N)N)C(=O)N[C@@H](Cc1ccc(O)cc1)C(N)=O` (stereo partly drawn): the results for the Kd in assay [9] and in assay [10] were 0.67 nM and 9.8 nM, respectively.
In the case of `CC(C)C[C@H](NC(=O)[C@H](CCCNC(=N)N)NC(=O)[C@H](Cc1ccc(O)cc1)NC(=O)CCCCCCC(=O)N[C@@H](Cc1ccc(O)cc1)C(=O)N[C@@H](CCCN/C(N)=N/C(=O)NCCCCN)C(=O)N[C@@H](CC(C)C)C(=O)N[C@@H](CCCNC(=N)N)C(=O)N[C@@H](Cc1ccc(O)cc1)C(N)=O)C(=O)N[C@@H](CCCNC(=N)N)C(=O)N[C@@H](Cc1ccc(O)cc1)C(N)=O` (I: Y[X2]LRY-NH2 / II: YRLRY-NH2; linker I:N-II:N via Suberoyl), the Intrinsic activity in assay [6] worked out at 1.06; in assay [7] it was 0.8. Also, the EC50 came out at 1.7 nM in assay [1] and 6.4 nM in assay [3]. For the same molecule, the Ki was 730 nM in [11], 1.2 nM in assay [4], 410 nM in assay [12] and 140 nM in assay [13]. Moreover, the Kb in [8] was determined as 25.3 nM.
As for `NCCN(CCNC(=O)c1ccc(C(=O)NCCOCCOCCNC(=O)/N=C(/N)NCCC[C@@H](NC(=O)C(c2ccccc2)c2ccccc2)C(=O)NCc2ccc(O)cc2)cc1)CCNC(=O)c1ccc(C(=O)NCCOCCOCCNC(=O)/N=C(/N)NCCC[C@@H](NC(=O)C(c2ccccc2)c2ccccc2)C(=O)NCc2ccc(O)cc2)cc1`, the results for the Ki in [5] and in [2] were 150 nM and 630 nM, respectively.
